Test [1] relates to L1210. Put plainly: Compound tested for activity against mouse leukemia L1210 tumor (Intraperitoneally implanted) after single ip injection on day 1 at optimal dose of 100 mg/kg (Dose range 256-16). It is filed as functional. Particulars: route intraperitoneal. In a few lines: (§1)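 L1210 leukaemia implanted intraperitoneally in mice. Compound given over a dose range (mg/kg); optimum dose selected. Survivors for toxicity recorded day 5 post-injection. Measures: T – C body weight difference (g), % T/C, and cures, defined as 30-day survivors.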

For test [2], the system named is L1210. Put plainly: The effect of compound on mouse leukemia L1210 tumor (Intraperitoneally implanted)after single dose injected intraperitoneally on day 1 […] at OD of 100 mg/kg. It is filed as functional. Particulars: route intraperitoneal.
Test [3] has as its system L1210. Put plainly: Compound tested for toxicity against mouse leukemia L1210 tumor (Intraperitoneally implanted) after single ip injection on day 1 at optimal dose (OD) of 100 mg/kg on the 5th day after the injection of the compound; (6/6). In kind it is functional. Conditions: route intraperitoneal.
Test [4] concerns L1210. Put plainly: Effect of compound on mouse leukemia L1210 tumor (Intraperitoneally implanted) after single dose injected intraperitoneally on day 1 recorded as animal weight difference of the treated and the control (T-C) at OD of 100 mg/kg. In kind it is functional. Conditions: route intraperitoneal. In a few lines:
as §1

The test system of test [5] is 3EM 37. Put plainly: Compound tested for toxicity against 3EM 37 mouse ependymoblastoma after single ip injection on day 1 at optimal dose (OD) of 100 mg/kg on the 5th day after the injection of the compound; (10/10). Particulars: route intraperitoneal.
Test [6] relates to 3EM 37. Put plainly: Compound tested for activity against 3EM 37 mouse ependymoblastoma after single ip injection on day 1 at optimal dose of 128 mg/kg (Dose range 256-16). Conditions: route intraperitoneal. In kind it is functional.
Test [7] has as its system 3EM 37. Put plainly: Effect of compound on 3EM 37 mouse ependymoblastoma after single ip injection on day 1 recorded as percentage of cured animals at OD of 100 mg/kg. Conditions: route intraperitoneal. It is filed as functional.
The subject of test [8] is 3EM 37. Put plainly: Effect of compound on 3EM 37 mouse ependymoblastoma after single ip injection on day 1 recorded as animal weight difference of the treated and the control (T-C) at OD of 100 mg/kg. In kind it is functional. Particulars: route intraperitoneal.
The test system of test [9] is Mus musculus. Put plainly: Compound tested for the effect on total white blood cell count and reported as percentage change from control on day 7 at 106 mg/kg (ip). In kind it is functional. In a few lines: (§2)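 Total white blood cell count in mice. Treatment was intraperitoneal at the listed mg/kg doses, 10 mice per group. Counts were taken on days 3, 5 and 7 and expressed as % change from control, with the control being each group's predose value. Significance was taken at p ≤ 0.05.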

Test [10] has as its system Mus musculus. Put plainly: Compound tested for the effect on total white blood cell count and reported as percentage change from control on day 5 at 13.25 mg/kg (ip). It is filed as functional. In a few lines: as §2
Test [11] relates to Lewis lung carcinoma cell line. Put plainly: Effect of compound on Lewis Lung carcinoma after single dose injected intraperitoneally on day 1 recorded as percentage of cured animals at OD of 64 mg/kg. Particulars: Mus musculus, route intraperitoneal.
The test system of test [12] is Mus musculus. Put plainly: Compound tested for the effect on total white blood cell count and reported as percentage change from control on day 3 at 13.25 mg/kg (ip). It is filed as functional. In a few lines: as §2
The test system of test [13] is Mus musculus. Put plainly: Compound tested for the effect on total white blood cell count and reported as percentage change from control on day 7 at 13.25 mg/kg (ip). In kind it is functional. In a few lines: as §2
Test [14] concerns Mus musculus. Put plainly: Compound tested for the effect on total white blood cell count and reported as percentage change from control on day 3 at 53 mg/kg (ip). In kind it is functional. In a few lines:
as §2

Test [15] has as its system Mus musculus. Put plainly: Compound tested for the effect on total white blood cell count and reported as percentage change from control on day 5 at 53 mg/kg (ip). It is filed as functional. In a few lines:
as §2

For test [16], the system named is P388. Put plainly: Compound tested for activity against mouse leukemia L1210 tumor (Intraperitoneally implanted) after single ip injection on day 1 at optimal dose of 100 mg/kg (Dose range 200-6.25). It is filed as functional. Conditions: route intraperitoneal. In a few lines: as §1
Test [17] deals with Mus musculus. Put plainly: Compound tested for the effect on total white blood cell count and reported as percentage change from control on day 3 at 106 mg/kg (ip). In kind it is functional. In a few lines: as §2
Test [18] has as its system Mus musculus. Put plainly: Compound tested for the effect on total white blood cell count and reported as percentage change from control on day 3 at 26.5 mg/kg (ip). It is filed as functional. In a few lines:
as §2

Test [19] has as its system P388. Put plainly: The effect of compound on P388 cell after single dose injected intraperitoneally on day 1 […] at OD of 100 mg/kg. In kind it is functional, Mus musculus. Conditions: route intraperitoneal. In a few lines: (§3)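 Mice bore intraperitoneally implanted P-388 leukaemia and were dosed across a mg/kg range, with an optimum dose picked. Toxicity survivors were scored on day 5 after injection. Outcomes were T – C animal weight difference (g) and % T/C. A cure was a 30-day survivor.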

Test [20] concerns 3EM 37. Put plainly: Compound tested for toxicity against 3EM 37 Mouse Ependymoblastoma after single ip injection on day 1 at optimal dose (OD) of 100 mg/kg on the 5th day after the injection of the compound; (10/10). It is filed as functional. Conditions: route intraperitoneal.
The subject of test [21] is P388. Put plainly: Effect of compound on P388 cell after single ip injection on day 1 recorded as animal weight difference of the treated and the control (T-C) at OD of 100 mg/kg. In kind it is functional, Mus musculus. Particulars: route intraperitoneal. In a few lines:
as §3

Test [22] relates to Mus musculus. Put plainly: Compound tested for the effect on total white blood cell count and reported as percentage change from control on day 7 at 53 mg/kg (ip). In kind it is functional. In a few lines:
as §2

Test [23] relates to L1210. Put plainly: Compound tested for toxicity against mouse leukemia L1210 tumor (Intracerebrally implanted) after single ip injection on day 1 at optimal dose (OD) of 100 mg/kg on the 5th day after the injection of the compound; (6/6). Particulars: route intraperitoneal. It is filed as functional.
Test [24] deals with 3EM 37. Put plainly: Compound tested for activity against 3EM 37 mouse ependymoblastoma after single ip injection on day 1 at optimal dose of 100 mg/kg (Dose range 200-12.5). It is filed as functional. Conditions: route intraperitoneal.
The subject of test [25] is Mus musculus. Put plainly: Compound tested for the effect on total white blood cell count and reported as percentage change from control on day 5 at 106 mg/kg (ip). In kind it is functional. In a few lines: as §2
Test [26] deals with Lewis lung carcinoma cell line. Put plainly: Effect of compound on Lewis Lung carcinoma after single dose injected intraperitoneally on day 1 recorded as animal weight difference of the treated and the control (T-C) at OD of 64 mg/kg. It is filed as functional, Mus musculus. Conditions: route intraperitoneal.
Test [27] has as its system L1210. Put plainly: Compound tested for activity against mouse leukemia L1210 tumor (Intracerebrally implanted) after single ip injection on day 1 at optimal dose of 100 mg/kg (Dose range 200-12.5). Conditions: route intraperitoneal. It is filed as functional.
Test [28] relates to P388. Put plainly: Compound tested for toxicity against mouse P388 cell (Intraperitoneally implanted) after single ip injection on day 1 at optimal dose (OD) of 100 mg/kg on the 5th day after the injection of the compound; (6/6). It is filed as functional. Conditions: route intraperitoneal.
For test [29], the system named is Lewis lung carcinoma cell line. Put plainly: Compound tested for activity against Lewis lung carcinoma after single ip injection on day 1 at optimal dose of 64 mg/kg (Dose range 64-2). Conditions: route intraperitoneal.
Test [30] has as its system L1210. Put plainly: Compound tested for activity against mouse leukemia L1210 tumor (Intraperitoneally implanted) after single ip injection on day 1 at optimal dose of 100 mg/kg (Dose range 200-12.5). It is filed as functional. Conditions: route intraperitoneal. In a few lines: as §1

The text below walks through data of ChEMBL document CHEMBL1121486, “Synthesis of nitrosourea derivatives of pyridine and piperidine as potential anticancer agents” (1980).

Structures are written as SMILES. Several values for one entry are separate records, joined by “and”; a condition that tells them apart may be missing. Identical values can stand only once. Where only a bound is given, the exact number is not on record here.

Compound `CCN1CCCC(NC(=O)N(CCCl)N=O)C1.O=C(O)/C=C\C(=O)O` (centres undefined) yielded an Optimal dose with L1210 [1] of 128 mg/kg. Moreover, the T/C with L1210 [2] came out at 235%. Besides, the Survival in the test with L1210 [3] is given as 6. Also, the T-C in the test on L1210 [4] was -5.9 g.

For the compound `CC1CCC(NC(=O)N(CCCl)N=O)CC1` (centres undefined) [SEMUSTINE], in the test on 3EM 37 [5], the Survival is 9. This compound also returned an Optimal dose with 3EM 37 [6] of 128 mg/kg. The T/C with 3EM 37 [7] was found to be 204%. Also, the T-C in the test on 3EM 37 [8] amounted to 1 g.

Regarding `O=C(O)/C=C\C(=O)O.O=NN(CCCl)C(=O)NC1CCN(Cc2ccccc2)CC1`, the Change was 1% in the test with Mus musculus [9]; 18% in the test with Mus musculus [10]; 3% with Mus musculus [12]; 8% in the test on Mus musculus [13]; -22% in the test on Mus musculus [14]; -5% and 5% in the test with Mus musculus [15]. In addition, the Change in the test with Mus musculus [17] is -67%; in the test with Mus musculus [18], 12%; in the test with Mus musculus [22], 14% and 7%; with Mus musculus [25] it was -35%. Besides, the T/C in test [11] was more than 353%; in the test on P388 [19], 361%; with L1210 [2] (100 mg/kg), 379% and 151%; in the test with 3EM 37 [7], 242%. Further, the Optimal dose with P388 [16] worked out at 100 mg/kg; with 3EM 37 [24] it was 100 mg/kg; in the test with L1210 [27], 100 mg/kg; in [29] it was 64 mg/kg; in the test on L1210 [30], 100 mg/kg. Further, the Survival stood at 10 in the test with 3EM 37 [20], 6 with L1210 [3], 6 in the test on L1210 [23] and 6 with P388 [28]. Moreover, the T-C in the test with P388 [21] was -4.5 g; in test [26] it was -2.9 g; with 3EM 37 [8], -1.2 g.
